≈ marks a conversion by molar mass, not a printed value. Non-standard residues stand in square brackets, D forms with d. Residues, ends and D or L forms follow the SMILES beside them. *: point of attachment. OBn = c1ccc(CO*)cc1
Columns and labels:
Assay type in all cases: functional
[1] = tested on: Staphylococcus epidermidis; experiment: Minimum inhibitory concentration against methicillin-resistant Staphylococcus epidermidis (ATCC 27626)
[2] = tested on: Staphylococcus aureus; experiment: Minimum inhibitory concentration against methicillin-resistant Staphylococcus aureus (ATCC 33591)
[3] = tested on: Staphylococcus aureus; experiment: Minimum inhibitory concentration against Staphylococcus aureus
Outline: (§1)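 Broth microdilution, inoculum 2 × 10⁶ cfu/mL, in 1% Bacto Peptone water, overnight at 37 °C. At least three independent dilutions tested in parallel. Gentamicin susceptibility run as internal standard.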

[4] = tested on: Escherichia coli; experiment: Minimum inhibitory concentration against Escherichia coli; outline: as §1

| Compound | MIC [1] [µg/mL] | MIC [2] [µg/mL] | MIC [3] [µg/mL] | MIC [4] [µg/mL] |
| --- | --- | --- | --- | --- |
| NC(N)=NCCC[C@H](N)C(=O)N[C@@H](Cc1c[nH]c2ccccc12)C(=O)N[C@H](CCCN=C(N)N)C(=O)N[C@H](Cc1c[nH]c2ccccc12)C(=O)OCc1ccccc1 | 2.5 (≈ 3.15 µM) | 2.5 (≈ 3.15 µM) | 5 (≈ 6.31 µM) | 75 (≈ 94.6 µM) |
| NC(N)=NCCC[C@H](N)C(=O)N[C@@H](Cc1c[nH]c2ccccc12)C(=O)OCc1ccccc1 | 10 (≈ 22.2 µM) | 15 (≈ 33.3 µM) | 15 (≈ 33.3 µM) | > 200 |
| NC(N)=NCCC[C@@H](N)C(=O)N[C@@H](Cc1c[nH]c2ccccc12)C(=O)OCc1ccccc1 | 25 (≈ 55.5 µM) | 25 (≈ 55.5 µM) | 25 (≈ 55.5 µM) | > 200 |
| NC(N)=NCCC[C@H](NC(=O)[C@H](Cc1c[nH]c2ccccc12)NC(=O)[C@@H](N)CCCN=C(N)N)C(=O)N[C@@H](Cc1c[nH]c2ccccc12)C(=O)OCc1ccccc1 | 2.5 (≈ 3.15 µM) | 2.5 (≈ 3.15 µM) | 2.5 (≈ 3.15 µM) | 50 (≈ 63.1 µM) |
| COC(=O)[C@H](CCCN=C(N)N)NC(=O)[C@H](Cc1c[nH]c2ccccc12)NC(=O)C1CCCCC1 | – | – | > 200 | > 200 |
| NC(N)=NCCC[C@H](N)C(=O)N[C@H](Cc1c[nH]c2ccccc12)C(=O)OCc1ccccc1 | 25 (≈ 55.5 µM) | 50 (≈ 111 µM) | 50 (≈ 111 µM) | > 200 |
| NC(N)=NCCC[C@H](N)C(=O)N[C@@H](Cc1ccccc1)C(=O)OCc1ccccc1 | 75 (≈ 182 µM) | 200 (≈ 486 µM) | 200 (≈ 486 µM) | > 200 |
| NC(N)=NCCC[C@@H](N)C(=O)N[C@H](Cc1c[nH]c2ccccc12)C(=O)OCc1ccccc1 | 20 (≈ 44.4 µM) | 50 (≈ 111 µM) | 50 (≈ 111 µM) | > 200 |
| NC(N)=NCCC[C@H](NC(=O)[C@@H](N)Cc1c[nH]c2ccccc12)C(=O)N[C@@H](Cc1c[nH]c2ccccc12)C(=O)OCc1ccccc1 | 5 (≈ 7.85 µM) | 5 (≈ 7.85 µM) | 5 (≈ 7.85 µM) | 75 (≈ 118 µM) |
| N=C(N)NCCC[C@H](NC(=O)C1CCCCC1)C(=O)N[C@@H](Cc1c[nH]c2ccccc12)C(=O)OCc1ccccc1 | – | – | 25 (≈ 44.6 µM) | 200 (≈ 357 µM) |
| NC(N)=NCCC[C@@H](NC(=O)[C@H](N)Cc1c[nH]c2ccccc12)C(=O)N[C@H](Cc1c[nH]c2ccccc12)C(=O)OCc1ccccc1 | 5 (≈ 7.85 µM) | 5 (≈ 7.85 µM) | 5 (≈ 7.85 µM) | 75 (≈ 118 µM) |
| NC(N)=NCCC[C@H](NC(=O)[C@H](N)Cc1c[nH]c2ccccc12)C(=O)N[C@@H](Cc1c[nH]c2ccccc12)C(=O)OCc1ccccc1 | 10 (≈ 15.7 µM) | 20 (≈ 31.4 µM) | 20 (≈ 31.4 µM) | 75 (≈ 118 µM) |
| COC(=O)[C@H](CCCN=C(N)N)NC(=O)[C@H](Cc1c[nH]c2ccccc12)NC(=O)Cc1c[nH]c2ccccc12 | – | – | 200 (≈ 376 µM) | 200 (≈ 376 µM) |
| N=C(N)NCCC[C@H](NC(=O)Cc1c[nH]c2ccccc12)C(=O)N[C@@H](Cc1c[nH]c2ccccc12)C(=O)OCc1ccccc1 | – | – | 20 (≈ 32.9 µM) | 150 (≈ 247 µM) |
| NC(=O)[C@H](CCCN=C(N)N)NC(=O)[C@H](Cc1c[nH]c2ccccc12)NC(=O)[C@@H](N)CCCN=C(N)N (H-Arg-Trp-Arg-NH2) | – | – | > 200 | > 200 |
| NCCCC[C@H](N)C(=O)N[C@@H](Cc1c[nH]c2ccccc12)C(=O)OCc1ccccc1 (H-Lys-Trp-OBn) | 25 (≈ 59.2 µM) | 25 (≈ 59.2 µM) | 50 (≈ 118 µM) | > 200 |
| NCCCC[C@H](N)C(=O)N[C@H](Cc1c[nH]c2ccccc12)C(=O)OCc1ccccc1 (H-Lys-[dW]-OBn) | 25 (≈ 59.2 µM) | 50 (≈ 118 µM) | 75 (≈ 178 µM) | > 200 |
| NC(N)=NCCC[C@H](NC(=O)[C@@H](N)Cc1ccccc1)C(=O)OCc1ccccc1 (H-Phe-Arg-OBn) | 200 (≈ 486 µM) | 200 (≈ 486 µM) | > 200 | > 200 |
| NC(=O)[C@H](CCCN=C(N)N)NC(=O)[C@H](Cc1c[nH]c2ccccc12)NC(=O)[C@H](Cc1c[nH]c2ccccc12)NC(=O)[C@@H](N)CCCN=C(N)N (H-RWWR-NH2) | – | – | 100 (≈ 142 µM) | > 200 |

| Compound | MIC [1] [µg/mL] | MIC [2] [µg/mL] | MIC [3] [µg/mL] | MIC [4] [µg/mL] |
| --- | --- | --- | --- | --- |
| COC(=O)[C@H](CCCN=C(N)N)NC(=O)[C@H](Cc1c[nH]c2ccccc12)NC(=O)[C@H](Cc1c[nH]c2ccccc12)NC(=O)[C@@H](N)CCCN=C(N)N (H-RWWR-OMe) | 15 (≈ 20.9 µM) | 50 (≈ 69.7 µM) | 75 (≈ 105 µM) | > 200 |
| NC(N)=NCCC[C@H](NC(=O)[C@@H](N)Cc1c[nH]c2ccccc12)C(=O)OCc1ccccc1 (H-Trp-Arg-OBn) | 75 (≈ 166 µM) | 75 (≈ 166 µM) | 200 (≈ 444 µM) | > 200 |
| COC(=O)[C@H](CCCN=C(N)N)NC(=O)[C@@H](N)Cc1c[nH]c2ccccc12 (H-Trp-Arg-OMe) | > 200 | > 200 | > 200 | > 200 |
| NC(=O)[C@H](Cc1c[nH]c2ccccc12)NC(=O)[C@H](CCCN=C(N)N)NC(=O)[C@@H](N)Cc1c[nH]c2ccccc12 (H-Trp-Arg-Trp-NH2) | – | – | 100 (≈ 183 µM) | > 200 |
| COC(=O)[C@H](CCCN=C(N)N)NC(=O)[C@H](Cc1c[nH]c2ccccc12)NC(=O)[C@@H](N)Cc1c[nH]c2ccccc12 (H-Trp-Trp-Arg-OMe) | 100 (≈ 178 µM) | 200 (≈ 357 µM) | > 200 | > 200 |
| NC(=O)[C@H](Cc1c[nH]c2ccccc12)NC(=O)[C@H](CCCN=C(N)N)NC(=O)[C@H](CCCN=C(N)N)NC(=O)[C@@H](N)Cc1c[nH]c2ccccc12 (H-WRRW-NH2) | – | – | 200 (≈ 285 µM) | > 200 |
| NC(=O)[C@H](CCCN=C(N)N)NC(=O)[C@H](Cc1c[nH]c2ccccc12)NC(=O)[C@H](CCCN=C(N)N)NC(=O)[C@@H](N)Cc1c[nH]c2ccccc12 (H-WRWR-NH2) | – | – | 200 (≈ 285 µM) | > 200 |
| COC(=O)[C@H](CCCN=C(N)N)NC(=O)[C@H](Cc1c[nH]c2ccccc12)NC(=O)[C@H](CCCN=C(N)N)NC(=O)[C@@H](N)Cc1c[nH]c2ccccc12 (H-WRWR-OMe) | 75 (≈ 105 µM) | 100 (≈ 139 µM) | > 200 | > 200 |
| NCCCC[C@@H](N)C(=O)N[C@@H](Cc1c[nH]c2ccccc12)C(=O)OCc1ccccc1 (H-[dK]-Trp-OBn) | 25 (≈ 59.2 µM) | 50 (≈ 118 µM) | 75 (≈ 178 µM) | > 200 |
| H-RRRWWW-NH2 | – | – | 5 | 5 |
| H-RWRWR-NH2 | – | – | 25 | 200 |
| H-RWRWRW-NH2 | – | – | 5 | 5 |
| H-RWWWRR-NH2 | – | – | 5 | 25 |
| H-WRWRW-NH2 | – | – | 10 | 15 |
| H-WRWRWR-NH2 | – | – | 7.5 | 10 |
| H-WRWRY-NH2 | – | – | 50 | 100 |
| H-WRYRW-NH2 | – | – | 50 | 100 |
| H-WWRRRW-NH2 | – | – | 10 | 25 |

From ChEMBL document CHEMBL1136770, “The pharmacophore of short cationic antibacterial peptides” (2003)
